# Data reported in article PMC10558795 (Redox Biology, 2023).
# Where two headings read alike, the source gives them in different places.
# What was measured:
# NQO1-YFP H1299 cells = experiment: Cell viability; type: cell-based, human; conditions: Homo sapiens, NCI-H1299, read-out: Cell viability (IC50, μM)
# Method in brief: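 NQO1-YFP H1299 reporter cells (YFP in NQO1 intron 1, constitutive mCherry) were seeded 1000/well in 384-well plates and cultured overnight. Primary screen: 1 μM compound in 0.1% DMSO, one well each, with CDDO 200 nM and 0.1% DMSO controls. Retests used 10-point serial dilutions from 10 µM in triplicate, with brusatol control. Imaged at 0, 24, 48, 64 h (YFP = NRF2 activity, mCherry = viability); IC₅₀ by curve fit.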
# [1] = system: NRF2 and NQO1 expression in NRF2^Mut-KYSE180 cells; experiment: Western blotting of NRF2 and NQO1 expression in KYSE180 cells; type: cell-based, human
# Method in brief: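 NRF2-mutant KYSE180 cells (37 °C, 5% CO₂) treated with test compound; nuclear and cytosolic fractions prepared with a nuclear extraction kit. Proteins separated by SDS-PAGE onto nitrocellulose, primary antibody overnight at 4 °C, chemiluminescence on film. Bands quantified by densitometry, mean ± SD, Student's t-test.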
# [2] = system: human NRF2 target genes in KYSE70 cells; experiment: RNAseq of KYSE70 cells; type: cell-based; conditions: PYR 10 μM for 72 h, MIT 20 nM for 72 h
# Method in brief: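 Total RNA from treated and control cells made into Illumina libraries and sequenced (150 bp). Reads aligned to hg38 with RefSeq annotation and counted per gene; DEGs called by fold-change cut-off and corrected p-values. Gene set enrichment analysis performed; overall NRF2 target-gene mRNA level calculated on natural log scale.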
# [3] = system: NRF2 expression in Nrf2^WT MEEC; experiment: NRF2 expression in mouse esophageal epithelial cells; type: cell-based
# Method in brief: (§1)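 Nuclear and cytosolic fractions prepared with an extraction kit, or whole-cell lysates in RIPA buffer. Proteins separated by SDS-PAGE, transferred to nitrocellulose, blocked and probed with primary antibody overnight at 4 °C. Chemiluminescence detected on film and quantified by densitometry; band data as mean ± SD, Student's t-test.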
# [4] = system: NRF2 expression in NRF2^WT-KYSE450 cells; experiment: NRF2 expression in KYSE450 cells; type: cell-based, human
# Method in brief: as §1
# global translation = experiment: Protein synthesis assay; type: cell-based, human; conditions: KYSE70; PYR 10 μM, MIT 20 nM; CHX positive control
# Method in brief: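 KYSE70 cells (37 °C, 5% CO₂) seeded at 2000 cells/well in 96-well plates; exposed to test compound or cycloheximide (positive control) in triplicate. Global translation measured with a commercial protein synthesis assay kit per manufacturer's protocol; cells imaged on a high-content imager.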
# NRF2 (NRF2^WT-KYSE450) = NRF2 (NRF2^WT-KYSE450) (Homo sapiens, UniProt Q16236); experiment: CHX chase analysis of NRF2 half-life in KYSE450 cells; type: cell-based; conditions: PYR 10 μM, MIT 20 nM
# Sequence of NRF2 (NRF2^WT-KYSE450) (Q16236 whole entry): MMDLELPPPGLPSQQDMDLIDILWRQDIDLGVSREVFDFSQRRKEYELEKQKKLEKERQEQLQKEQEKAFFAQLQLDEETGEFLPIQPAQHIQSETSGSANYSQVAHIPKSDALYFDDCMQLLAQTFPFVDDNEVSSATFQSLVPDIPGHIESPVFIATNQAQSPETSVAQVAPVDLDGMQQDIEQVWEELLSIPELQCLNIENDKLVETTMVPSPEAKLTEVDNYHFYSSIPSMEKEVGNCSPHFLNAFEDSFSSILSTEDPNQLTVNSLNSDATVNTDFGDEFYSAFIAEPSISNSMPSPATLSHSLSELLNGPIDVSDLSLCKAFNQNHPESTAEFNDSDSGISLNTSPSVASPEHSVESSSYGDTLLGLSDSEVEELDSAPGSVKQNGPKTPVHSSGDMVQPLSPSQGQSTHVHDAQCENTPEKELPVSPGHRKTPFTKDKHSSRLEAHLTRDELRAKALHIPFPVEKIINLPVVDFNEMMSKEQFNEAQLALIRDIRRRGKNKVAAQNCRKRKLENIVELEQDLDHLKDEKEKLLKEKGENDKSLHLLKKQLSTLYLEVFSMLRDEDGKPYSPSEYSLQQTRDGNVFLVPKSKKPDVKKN
# Method in brief: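 Cells were grown in RPMI1640 GlutaMAX with 10% FBS and 1% penicillin/streptomycin at 37 °C, 5% CO₂. They were pre-incubated 4 h with test compound, then given 200 μg/ml cycloheximide to block protein synthesis. Cells were harvested at set time points after cycloheximide. Total lysates were run on SDS-PAGE and blotted for NRF2 and GAPDH, and band densities were used to calculate NRF2 half-life.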
# [5] = target: NRF2 ubiquitination (KYSE70) (Homo sapiens, UniProt Q16236, W24C); experiment: NRF2-IP and ubiquitin western blotting in KYSE70 cells; type: cell-based; conditions: NRF2^Mut-KYSE70; PYR 10 μM, MIT 20 nM; presence or absence of MG132
# Sequence of NRF2 ubiquitination (KYSE70) (Q16236 whole entry W24C): as the sequence (Q16236 whole entry) above, with W24C counted along it
# Method in brief: (§2)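 Cells treated with test compound, then with or without MG132 (10 μM), lysed in RIPA buffer. Lysate precleared on protein G agarose 1 h at 4 °C, then incubated with 1 μg anti-NRF2 antibody overnight at 4 °C with rotation. Immunocomplexes captured on protein G agarose 1.5 h at 4 °C, washed, boiled in 2X SDS loading buffer at 95 °C for 5 min, and immunoblotted for ubiquitin.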
# [6] = target: NRF2 ubiquitination (KYSE180) (Homo sapiens, UniProt Q16236, D77V); experiment: NRF2-IP and ubiquitin western blotting in KYSE180 cells; type: cell-based; conditions: NRF2^Mut-KYSE180; PYR 10 μM, MIT 20 nM; presence or absence of MG132
# Sequence of NRF2 ubiquitination (KYSE180) (Q16236 whole entry D77V): as the sequence (Q16236 whole entry) above, with D77V counted along it
# Method in brief: as §2
# [7] = target: NRF2 ubiquitination (KYSE450) (Homo sapiens, UniProt Q16236); experiment: NRF2-IP and ubiquitin western blotting in KYSE450 cells; type: cell-based; conditions: NRF2^WT-KYSE450; PYR 10 μM, MIT 20 nM; only in the presence of MG132
# Sequence of NRF2 ubiquitination (KYSE450) (Q16236 whole entry): as the sequence (Q16236 whole entry) above
# Method in brief: as §2
# adult wild-type mice = experiment: Dose-finding experiment in adult wild-type mice; type: in vivo, mouse
# Method in brief: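 Adult wild-type mice, n = 5 per group, dosed orally once daily for 4 weeks with test compound dissolved in N-methyl-2-pyrrolidone:PEG300 (1:9). Grooming, physical strength, movement and body weight tracked during dosing; blood collected for complete blood count, analysed by ANOVA.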
# [8] = system: Sox2CreER;LSL-Nrf2^E79Q/+ mice; experiment: Therapeutic effect on the NRF2^high esophageal phenotype in Sox2CreER; type: in vivo, mouse
# Method in brief: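 Sox2CreER;LSL-Nrf2^E79Q/+ mice induced with tamoxifen (75 mg/kg/day i.p., 5 days), then given oral test compound in N-methyl-2-pyrrolidone:PEG300 (1:9). Part of forestomach resected at Week 1; rest of forestomach and esophageal epithelium taken at Week 3 sacrifice, with BrdU 50 mg/kg i.p. 2 h before. Analysis by Western blotting, H&E, and IHC (DAB, no-primary-antibody controls).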
# [9] = system: mouse NRF2 target genes in the esophageal epithelium; experiment: RNAseq of esophageal epithelium of Sox2CreER; type: in vivo; conditions: PYR given after tamoxifen induction
# Method in brief: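 Sox2CreER;LSL-Nrf2^E79Q/+ mice induced with tamoxifen (75 mg/kg/day i.p., 5 days), then dosed orally with test compound in N-methyl-2-pyrrolidone:PEG300 (1:9). Part of forestomach resected at Week 1; esophageal epithelium harvested at sacrifice, Week 3. Total RNA sequenced; data normalized; overall NRF2 target-gene expression calculated at natural log scale.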
# [10] = Pharmacokinetics of PYR in mice, i.p.; type: in vivo; conditions: 30 mg/kg/day; extrapolated from literature Cmax
# [11] = mice, i.p., cited from earlier work
# [12] = humans, 50 mg/day, p.o., 3 weeks; cited from earlier work
# [13] = PYR given after tamoxifen induction
compound,measurement,setting,value
"CCc1nc(N)nc(N)c1-c1ccc(Cl)cc1 [PYR, Pyrimethamine]",IC50,NQO1-YFP H1299 cells,1.17 µM
same,Expression of nuclear NRF2 and cytoplasmic NQO1,[1],inhibited the expression of nuclear NRF2 and cytoplasmic NQO1 in a dose- and time-dependent manner
same,Overall mRNA expression level of human NRF2 target genes,[2],significantly reduced
same,NRF2 expression,[3],upregulated NRF2 expression
same,NRF2 expression,[4],upregulated NRF2 expression
same,Global translation,global translation,Neither PYR (10 μM) nor MIT (20 nM) inhibited global translation
same,Effect on NRF2 half-life,NRF2 (NRF2^WT-KYSE450),not changed
same,NRF2 ubiquitination,[5],promoted NRF2 ubiquitination
same,NRF2 ubiquitination,[6],promoted NRF2 ubiquitination
same,NRF2 ubiquitination,[7],slightly promoted NRF2 ubiquitination
same,Myelosuppression (complete blood count),adult wild-type mice; 30 mg/kg/day,not myelosuppressive
same,Myelosuppression (complete blood count),"adult wild-type mice; 60 mg/kg/day, p.o., 4 weeks",resulted in myelosuppression including leukopenia and lymphopenia
same,Impact on body weight and general health,"adult wild-type mice; 15, 30 and 60 mg/kg/day, p.o., 4 weeks",did not observe any negative impact
same,NRF2^high esophageal phenotype,"[8]; 30 mg/kg/day, p.o.",effectively inhibited
same,Toxicity,"[8]; 30 mg/kg/day, p.o.",no observed toxicity
same,Expression of NRF2 and its target genes (HMOX1 and AKR1C3) in the esophageal epithelium,[8]; [13],significantly inhibited the expression
same,"NQO1, GCLC and GCLM expression in the esophageal epithelium",[8]; [13],"inhibited, yet without statistical significance"
same,NRF2 expression in the forestomach,[8]; [13],significantly inhibited
same,Overall mRNA expression level of mouse NRF2 target genes in the esophageal epithelium,[9],significantly inhibited the overall mRNA expression level
same,Concentration expected in mouse tissues,[10],~10 µM
same,Cmax,[11]; 12.5 mg/kg,8.04 µM
same,Cmax,[11]; 25 mg/kg,18.5 µM
same,Cmax,[11]; 50 mg/kg,35.8 µM
same,Cmax,[11]; 75 mg/kg,28.2 µM
same,Cmax,[12],8.28 µM
